Bioassay records as filed in PubChem.
An excerpt weighted towards active compounds, which were near 3% of everything screened.
KCC2 mod – modulators of human KCC2 chloride dependent transport; KCC2 cells, thallium flux FluoZin-2 fluorescence; B-score of Tl+ flux slope (higher = more flux/activation; lower = inhibition) at 10 µM; Q9H2X9; 2.2% of 190,000 active; AID 1456;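 active = thallium flux slope and its plate-corrected score both differing from the plate sample mean at a set confidence after two filtering rounds, in either direction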;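 also: slope of fluorescence scaled to starting intensity during 10 to 20 s after thallium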
Target sequence (Q9H2X9 whole entry, looked up): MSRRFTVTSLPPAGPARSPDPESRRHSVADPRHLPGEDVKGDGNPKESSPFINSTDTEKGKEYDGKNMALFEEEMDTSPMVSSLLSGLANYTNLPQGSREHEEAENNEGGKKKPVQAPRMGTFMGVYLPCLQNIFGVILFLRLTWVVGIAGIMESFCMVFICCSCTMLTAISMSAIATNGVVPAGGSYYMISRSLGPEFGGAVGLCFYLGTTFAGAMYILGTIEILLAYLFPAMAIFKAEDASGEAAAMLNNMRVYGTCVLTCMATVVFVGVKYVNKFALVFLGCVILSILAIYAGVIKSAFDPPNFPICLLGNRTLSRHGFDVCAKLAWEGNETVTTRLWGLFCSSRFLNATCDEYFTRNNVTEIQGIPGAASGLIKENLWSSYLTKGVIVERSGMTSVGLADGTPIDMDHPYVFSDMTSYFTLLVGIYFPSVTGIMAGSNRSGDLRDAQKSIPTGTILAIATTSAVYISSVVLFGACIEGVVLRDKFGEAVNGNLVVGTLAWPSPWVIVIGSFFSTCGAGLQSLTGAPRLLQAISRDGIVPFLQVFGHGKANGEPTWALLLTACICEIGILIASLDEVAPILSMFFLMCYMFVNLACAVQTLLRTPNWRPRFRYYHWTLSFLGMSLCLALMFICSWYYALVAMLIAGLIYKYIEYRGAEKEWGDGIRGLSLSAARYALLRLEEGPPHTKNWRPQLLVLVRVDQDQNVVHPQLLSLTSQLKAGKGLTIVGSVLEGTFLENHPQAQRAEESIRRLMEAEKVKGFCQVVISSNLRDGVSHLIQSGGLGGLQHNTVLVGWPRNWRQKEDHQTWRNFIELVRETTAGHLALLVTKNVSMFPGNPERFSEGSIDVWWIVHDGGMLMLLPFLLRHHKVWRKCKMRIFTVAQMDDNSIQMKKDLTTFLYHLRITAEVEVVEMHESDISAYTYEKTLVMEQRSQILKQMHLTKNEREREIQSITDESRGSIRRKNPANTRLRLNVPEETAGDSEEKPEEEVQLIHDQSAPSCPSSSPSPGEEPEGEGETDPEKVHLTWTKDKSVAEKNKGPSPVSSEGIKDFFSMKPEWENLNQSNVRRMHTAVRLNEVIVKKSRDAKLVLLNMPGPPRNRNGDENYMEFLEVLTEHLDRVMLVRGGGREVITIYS
PKD1 kinase inh – inhibitors of human PKD1 kinase. PKD1 kinase fluorescence polarization assay. Q15139. inhibition, % (concentration not given with the values). 0.056% of 200,000 active; in the data active = inhibition above about 50%
ROMK primary – modulates human ROMK potassium channel activity | Tet-inducible ROMK, thallium flux fluorescence; actives lie on both sides | B-score at 10 µM | 2% of 130,000 active;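 active = signal ratio slope over the read window, or its plate-corrected B-score, at least 3 SD from the plate mean, either direction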;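 also: B-score of the F/F0 ratio slope over 7 to 12 s after thallium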
Rad51 HR inh – blocks human Rad51 in homologous recombination; Q06609; inhibition, % at 10 µM; hRad51 DNA strand exchange, fluorescence dequenching; 0.085% of 200,000 active;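 active = inhibition above 40% at the single screening dose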
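Material: Human Rad51 nucleoprotein filaments preassembled on unlabelled ssDNA | Also added: Labelled 47-mer dsDNA for strand exchange | Dosing: Single dose, 10 µM final compound | Schedule: 30-min compound preincubation and 15-min exchange, both room temperature | Technique: Fluorescence dequenching at 485/520 nm | Measure: Percent inhibition relative to plate controls and blanks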
KCC2 secondary – KCC2 (human) modulation, secondary assay. 15% of 3,700 active. normalised thallium flux (F/F0 slope) at 10 µM. shares compounds with KCC2 mod. HEK293-KCC2, thallium flux, FluoZin2 fluorescence; stronger effect = higher value;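 active = thallium flux slope above the same plate's solvent-only control mean plus 3 SD; inconclusive = the two replicate wells disagree; inactive = no significant difference from solvent-only control wells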
KCC2 bumet counter – thallium flux persisting under bumetanide in KCC2 cells, counter-screen secondary assay; HEK293-KCC2 + bumetanide/ouabain, thallium flux FluoZin2; stronger effect = higher value; 49% of 3,700 active; AID 1714; normalized thallium flux at 10 µM; shares compounds with KCC2 mod;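 active = thallium entry rate above the same plate's blocked-transporter control wells by more than 3 SD; inconclusive = the two repeat wells disagree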;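 also: raw slope of fluorescence over initial fluorescence between 10 and 20 s after thallium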
KCC2 sec2 – confirmation of human KCC2 transport modulators; AID 1715; 23% of 3,700 active; shares compounds with KCC2 mod; normalized thallium flux at 10 µM; HEK293-KCC2, thallium flux FluoZin2 fluorescence; actives lie on both sides; F/F0 rise rate, 10–20 s post-thallium;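 active = thallium flux slope more than 3 SD above or below the plate's solvent-only control mean, mostly below; inconclusive = the two repeat wells disagreed; inactive = no significant shift from solvent-only controls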
HEK293 Tl flux – acts in parental HEK cells, KCC2 counter-screen; shares compounds with KCC2 mod; HEK293 parental cells, thallium flux FluoZin2, ouabain; baseline-ratio fluorescence slope, 10–20 s after thallium; thallium flux rate (normalised fluorescence) at 10 µM; 46% of 3,700 active; AID 1716;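 active = thallium flux rate significantly above the same plate's solvent-only control wells, beyond their mean plus 3 SD; inconclusive = the two replicate wells gave conflicting results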
KCC2 ouabain – KCC2 (human) modulation, ouabain retest; shares compounds with KCC2 mod; HEK293-KCC2, thallium flux FluoZin2 fluorescence; bidirectional: low = inhibitor, high = activator; 48% of 3,700 active; raw Tl+ flux slope (below DMSO = inhibition, above = activation) at 10 µM; AID 1717;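 active = thallium flux slope beyond 3 SD from same-plate DMSO control mean in most replicates, usually higher, sometimes lower; inconclusive = repeat tests gave conflicting results; inactive = no significant difference from controls in most replicates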;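 also: slope of initial-normalized fluorescence between seconds 10 and 20 after thallium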
HEK293 Tl flux2 – acts in parental HEK cells, second KCC2 counter-screen. shares compounds with KCC2 mod. HEK293 parental, thallium flux FluoZin-2 fluorescence slope. thallium flux slope at 10 µM. 33% of 3,700 active;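 active = thallium flux slope above the same plate's solvent-control mean plus 3 SD in both duplicate wells; inconclusive = duplicate wells that disagreed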;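 also: run without ouabain in cells lacking the KCC2 cotransporter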
Large screens that a line does not name were inactive (follow-up assays come after a bar, where shown).

N=C1SC(c2ccccc2)C(=O)N1c1ncc(Cc2ccccc2Cl)s1 (stereo not drawn)	KCC2 mod 5.8 | KCC2 secondary inactive | KCC2 bumet counter 0.02 | KCC2 sec2 inactive | HEK293 Tl flux 0.016 | KCC2 ouabain inconclusive | HEK293 Tl flux2 0.02
Cc1ccsc1C1CC(=O)OC2=C1C(=O)CC(C)(C)C2 (stereo not drawn)	none (no result: Rad51 HR inh)
Brc1ccc(-c2nnc3ccc(Nc4ccccc4)nn23)cc1	none
COC(=O)C(=N/Nc1ccccc1C(=O)OC)/C(C)=N/O	none (no result: PKD1 kinase inh)
CC(=O)Nc1ccc(/C(C)=N/Nc2nc(Nc3cccc4ccccc34)nc(N3CCOCC3)n2)cc1	none
CCOC(=O)c1c(-c2ncc(C(F)(F)F)cc2Cl)noc1C	none
CCOC(=O)c1c(C(C)(C)C)oc2ccc(O)cc12	KCC2 mod -6.2 (no result: ROMK primary) | KCC2 secondary inactive | KCC2 bumet counter inactive | KCC2 sec2 inactive | HEK293 Tl flux inactive | KCC2 ouabain inconclusive | HEK293 Tl flux2 inactive
O=C(Nc1nnc(-c2cccs2)o1)c1ccco1	none (no result: ROMK primary)
CCOC(=O)N1CCN(C(=O)c2cc(C)no2)CC1	KCC2 mod -3.9 (no result: ROMK primary, Rad51 HR inh) | KCC2 secondary inactive | KCC2 bumet counter inactive | KCC2 sec2 inactive | HEK293 Tl flux inactive | KCC2 ouabain inactive | HEK293 Tl flux2 inactive
COc1cc(-c2nnc(CSc3nnc(Nc4ccc(Oc5ccccc5)cc4)s3)o2)cc(OC)c1OC	none (no result: ROMK primary)
C=CCNC(=S)NC(=O)c1ccc(C)c(Br)c1	KCC2 mod 40 | KCC2 secondary 0.018 | KCC2 bumet counter 0.092 | KCC2 sec2 inactive | HEK293 Tl flux inconclusive | KCC2 ouabain 0.064 | HEK293 Tl flux2 0.022
CC(C)(C)c1ccc(NC(=O)COC(=O)c2ccc(NS(=O)(=O)c3ccc(F)c(F)c3)cc2)cc1	none
CC(C)C(NC(=O)c1ccccc1)C(=O)N/N=C\c1ccco1 (stereo not drawn)	none
CC(=O)c1c(NC(=O)c2ccccc2)[nH]c(-c2ccccc2)nc1=S	KCC2 mod 36 | KCC2 secondary inconclusive | KCC2 bumet counter 0.052 | KCC2 sec2 0.062 | HEK293 Tl flux 0.052 | KCC2 ouabain 0.052 | HEK293 Tl flux2 0.054
COCCCn1nnnc1SCC(=O)N1c2ccccc2CC1C (stereo not drawn)	none
O=C(CSc1nnc(-c2cccs2)n1CC1CCCO1)c1cc2ccccc2o1 (stereo not drawn)	KCC2 mod -3.3 (no result: Rad51 HR inh) | KCC2 secondary inactive | KCC2 bumet counter inactive | KCC2 sec2 inactive | HEK293 Tl flux inactive | KCC2 ouabain inactive | HEK293 Tl flux2 inactive
CCOc1ccc(N(CC(=O)Nc2c(C)n(C)n(-c3ccccc3)c2=O)S(=O)(=O)c2ccccc2)cc1	KCC2 mod -2.8 | KCC2 secondary inactive | KCC2 bumet counter inactive | KCC2 sec2 inactive | HEK293 Tl flux inactive | KCC2 ouabain inactive | HEK293 Tl flux2 inactive
Cc1ccccc1Nc1nnc(SCc2cc(=O)n3ccsc3n2)s1	KCC2 mod -4.9 (no result: ROMK primary, Rad51 HR inh) | KCC2 secondary inactive | KCC2 bumet counter inactive | KCC2 sec2 inactive | HEK293 Tl flux inactive | KCC2 ouabain inconclusive | HEK293 Tl flux2 inactive
CCN(C(=S)NC(=O)C1CCCC1)C1CCCCC1	KCC2 mod 7.3 | KCC2 secondary inactive | KCC2 bumet counter 0.03 | KCC2 sec2 inactive | HEK293 Tl flux inconclusive | KCC2 ouabain 0.033 | HEK293 Tl flux2 inconclusive
COc1ccc(Cl)cc1NC(=O)c1c(-c2ccccc2)noc1C	none
NC(=O)c1c(NC(=O)COC(=O)c2ccc(S(=O)(=O)Nc3ccccc3)cc2)sc2c1CCCC2	none
O=C(N/N=C1\CCCc2ccccc21)c1cccc(Br)c1	KCC2 mod 5.9 | KCC2 secondary inconclusive | KCC2 bumet counter 0.022 | KCC2 sec2 inactive | HEK293 Tl flux 0.011 | KCC2 ouabain inconclusive | HEK293 Tl flux2 inconclusive
Oc1ccc(N=Nc2ccc3c(c2)OCO3)c2ccccc12	KCC2 mod 9.01 (no result: PKD1 kinase inh, ROMK primary) | KCC2 secondary inactive | KCC2 bumet counter 0.0107 | KCC2 sec2 inactive | HEK293 Tl flux 0.0115 | KCC2 ouabain 0.0202 | HEK293 Tl flux2 inactive
CC(=O)C1C(c2cccc(F)c2)c2c(n[nH]c2C)CC1(C)O (stereo not drawn)	none (no result: PKD1 kinase inh, Rad51 HR inh)
O=C(NCC1CCCO1)C(c1cccs1)N(Cc1ccccc1)C(=O)c1ccc(-c2ccccc2)[nH]1 (stereo not drawn)	none (no result: Rad51 HR inh)
S=C(N/N=C/c1ccc(Cl)c(Cl)c1)Nc1ccccc1Cl	KCC2 mod 3.93 | KCC2 secondary inactive | KCC2 bumet counter 0.0302 | KCC2 sec2 inactive | HEK293 Tl flux 0.0159 | KCC2 ouabain 0.032 | HEK293 Tl flux2 0.0124
Cc1ccc(Cn2nnc3c(=O)[nH]c(C4CCN(S(=O)(=O)c5ccc(F)cc5)CC4)nc32)cc1	KCC2 mod -3 (no result: ROMK primary, Rad51 HR inh) | KCC2 secondary inactive | KCC2 bumet counter inactive | KCC2 sec2 0.025 | HEK293 Tl flux inactive | KCC2 ouabain inactive | HEK293 Tl flux2 inactive
CCCCCn1c(N2CCC(Cc3ccccc3)CC2)nc2c1c(=O)[nH]c(=O)n2C	KCC2 mod -5.5 (no result: ROMK primary) | KCC2 secondary inactive | KCC2 bumet counter inactive | KCC2 sec2 inactive | HEK293 Tl flux inactive | KCC2 ouabain inactive | HEK293 Tl flux2 inactive
O=C(NCc1cccs1)C1CCN(c2nc3ccccc3o2)CC1	none (no result: KCC2 mod, Rad51 HR inh) | KCC2 secondary inactive | KCC2 bumet counter inactive | KCC2 sec2 inactive | HEK293 Tl flux inactive | KCC2 ouabain 0.016 | HEK293 Tl flux2 inactive
O=C1OC(c2ccc(O)cc2)(c2ccc(O)cc2)c2ccccc21	KCC2 mod 11 (no result: ROMK primary) | KCC2 secondary inactive | KCC2 bumet counter 0.0096 | KCC2 sec2 inactive | HEK293 Tl flux inactive | KCC2 ouabain 0.025 | HEK293 Tl flux2 inactive
O=[N+]([O-])c1cc(/C=N/NC(=S)Nc2ccccc2Cl)ccc1Cl	KCC2 mod 7.76 | KCC2 secondary inactive | KCC2 bumet counter 0.0149 | KCC2 sec2 inactive | HEK293 Tl flux 0.0212 | KCC2 ouabain 0.0289 | HEK293 Tl flux2 0.0166
COCC(=O)Nc1cc(OC)ccc1OC	none (no result: KCC2 mod, ROMK primary) | KCC2 secondary inactive | KCC2 bumet counter inconclusive | KCC2 sec2 inactive | HEK293 Tl flux inconclusive | KCC2 ouabain inactive | HEK293 Tl flux2 inconclusive
O=C(/C=C/c1ccccc1)NC(=S)NNC(=O)Cc1cccs1	KCC2 mod 6.3 (no result: ROMK primary) | KCC2 secondary inactive | KCC2 bumet counter 0.026 | KCC2 sec2 inactive | HEK293 Tl flux inconclusive | KCC2 ouabain inconclusive | HEK293 Tl flux2 inactive
O=c1c2ccccc2[nH]c(=S)n1Cc1ccc2c(c1)OCO2	KCC2 mod 10 | KCC2 secondary inconclusive | KCC2 bumet counter 0.012 | KCC2 sec2 inactive | HEK293 Tl flux 0.0098 | KCC2 ouabain inactive | HEK293 Tl flux2 0.013
CNC(=O)c1cc(NC(=O)CCn2nc(-c3ccc(C)cc3)c3ccccc3c2=O)ccc1OC	none (no result: PKD1 kinase inh, Rad51 HR inh)
